Measurements collected from several papers.
≈ marks a conversion by molar mass, not a printed value.
Organism: Staphylococcus aureus

Compound	assay	test system	setting	endpoint	value
CCS(=O)(=O)Oc1ccc(C=NNC(=O)CSc2nc3ccc(Cl)cc3c(=O)n2-c2ccccc2)cc1	microbial growth, well diffusion	MRSA	20 µg/mL	inhibition zone	2 mm
CC1(C)S[C@@H]2[C@H](NC(=O)[C@H](N)c3ccccc3)C(=O)N2[C@H]1C(=O)O	microbial growth	MSSA	clinical isolate	MIC90	64 µg/mL (≈ 183 µM)
Nc1ccc(S(=O)(=O)Nc2ncccn2)cc1	microbial growth, well diffusion	MRSA	20 µg/mL	inhibition zone	2 mm
O=C(/C=C/C=C/c1ccccc1)c1ccccc1OCc1ccc(F)cc1	microbial growth, well diffusion	MTCC96	1000 µg/mL, 18 h	inhibition zone	7 mm
Cc1cccc2c(=O)n(-c3ccccc3)c(SCC(=O)NN=Cc3ccc(OS(C)(=O)=O)cc3)nc12	microbial growth, well diffusion	MRSA	20 µg/mL	inhibition zone	2 mm
CN1CCN(CCCN2c3ccccc3Sc3ccc(Cl)cc32)CC1	microbial killing, broth dilution	ATCC43300	18 h	MBC	64 µg/mL
CC[C@H]1OC(=O)[C@H](C)[C@@H](O[C@H]2C[C@@](C)(OC)[C@@H](O)[C@H](C)O2)[C@H](C)[C@@H](O[C@@H]2O[C@H](C)C[C@H](N(C)C)[C@H]2O)[C@](C)(O)C[C@@H](C)/C(=N\OCOCCOC)[C@H](C)[C@@H](O)[C@]1(C)O	microbial growth	MSSA	clinical isolate	MIC90	64 µg/mL (≈ 76.5 µM)
CN(C)CCCN1c2ccccc2Sc2ccc(Cl)cc21	microbial killing, broth dilution	ATCC43300	18 h	MBC	64 µg/mL
COc1cc2c(cc1OC)[C@@H]1Cc3ccc(OC)c(OC)c3CN1CC2	microbial growth		24 h	MIC50	> 1600 µM
O=C(/C=C/C=C/c1ccccc1)c1ccccc1OCc1ccc(Cl)c(Cl)c1	microbial growth, well diffusion	MTCC96	1000 µg/mL, 18 h	inhibition zone	7 mm
CC(=O)NC[C@H]1CN(c2ccc(N3CCOCC3)c(F)c2)C(=O)O1	microbial growth	MSSA	clinical isolate	MIC90	2 µg/mL (≈ 5.93 µM)
O=C(/C=C/C=C/c1ccccc1)c1ccccc1OCc1ccc(Cl)cc1	microbial growth, well diffusion	MTCC96	1000 µg/mL, 18 h	inhibition zone	7 mm
CCS(=O)(=O)Oc1ccc(C=NNC(=O)CSc2nc3c(C)cccc3c(=O)n2-c2ccccc2)cc1OC	microbial growth, well diffusion	MRSA	20 µg/mL	inhibition zone	3 mm
COc1ccc2cc3[n+](cc2c1OC)CCc1cc2c(cc1-3)OCO2	microbial growth		24 h	MIC50	72 µM
COc1ccc(C=NNC(=O)CSc2nc3c(C)cccc3c(=O)n2-c2ccccc2)cc1OS(C)(=O)=O	microbial growth, well diffusion	MRSA	20 µg/mL	inhibition zone	3 mm
CN[C@H](CC(C)C)C(=O)N[C@H]1C(=O)N[C@@H](CC(N)=O)C(=O)N[C@H]2C(=O)N[C@H]3C(=O)N[C@H](C(=O)N[C@H](C(=O)O)c4cc(O)cc(O)c4-c4cc3ccc4O)[C@H](O)c3ccc(c(Cl)c3)Oc3cc2cc(c3O[C@@H]2O[C@H](CO)[C@@H](O)[C@H](O)[C@H]2O[C@H]2C[C@](C)(N)[C@H](O)[C@H](C)O2)Oc2ccc(cc2Cl)[C@H]1O	microbial growth	MRSA	clinical isolate	MIC90	2 µg/mL (≈ 1.38 µM)
